Measured values reported in ChEMBL document CHEMBL2390921, “A novel benzazepinone sodium channel blocker with oral efficacy in a rat model of neuropathic pain” (Bioorg Med Chem Lett, 2013).

Assays:
[1] = tested on: Rattus norvegicus; experiment: Analgesic activity in po dosed rat spinal nerve ligation neuropathic pain model assessed as reversal of allodynia measured at 2 to 4 hrs; format: functional
Outline: (§1)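 Rat spinal nerve ligation model. Seven days after surgery, rats received a single oral dose (3, 10 or 30 mg/kg) of test agent or vehicle. Tactile allodynia was scored at 2, 4, 8 and 24 h post-dose with calibrated von Frey filaments using an up-down paradigm. Threshold is the force giving a 50% withdrawal rate. %MPE = (post-compound − post-SNL)/(pre-SNL − post-SNL) × 100, where 100% is full reversal.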

[2] = molecular target: T1, B1 bradykinin receptor (Homo sapiens) (UniProt P46663); experiment: Binding affinity to BK1 receptor (unknown origin) at 25 uM relative to control
T1 sequence (whole entry): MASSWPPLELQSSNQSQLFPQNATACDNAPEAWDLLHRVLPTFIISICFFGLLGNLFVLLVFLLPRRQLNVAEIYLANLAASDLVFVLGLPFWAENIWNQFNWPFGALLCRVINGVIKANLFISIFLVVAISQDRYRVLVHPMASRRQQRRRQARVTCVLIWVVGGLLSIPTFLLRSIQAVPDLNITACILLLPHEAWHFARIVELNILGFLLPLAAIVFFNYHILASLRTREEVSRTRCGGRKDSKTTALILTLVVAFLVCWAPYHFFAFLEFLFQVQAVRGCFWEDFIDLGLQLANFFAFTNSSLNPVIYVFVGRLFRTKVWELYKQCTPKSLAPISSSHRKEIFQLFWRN

[3] = molecular target: Delta-type opioid receptor (Homo sapiens) (UniProt P41143); experiment: Binding affinity to delta opioid receptor (unknown origin) at 25 uM relative to control
Sequence of Delta-type opioid receptor (Homo sapiens) (P41143 whole entry): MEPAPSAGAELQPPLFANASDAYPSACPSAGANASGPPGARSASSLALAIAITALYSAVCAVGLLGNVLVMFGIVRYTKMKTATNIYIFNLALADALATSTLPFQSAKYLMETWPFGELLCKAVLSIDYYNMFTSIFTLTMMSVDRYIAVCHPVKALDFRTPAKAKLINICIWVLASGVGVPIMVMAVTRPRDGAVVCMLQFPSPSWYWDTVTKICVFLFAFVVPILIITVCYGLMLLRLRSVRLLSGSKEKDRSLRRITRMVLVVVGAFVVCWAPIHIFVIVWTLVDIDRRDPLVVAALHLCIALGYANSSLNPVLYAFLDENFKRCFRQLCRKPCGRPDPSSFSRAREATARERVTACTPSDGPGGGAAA

[4] = molecular target: Sodium channel protein type 9 subunit alpha (Homo sapiens, UniProt Q15858); experiment: Binding affinity to inactivated state of human NaV1.7 channel assessed as inhibition of current evoked by 6 ms depolarizations to 0 mV from holding potential -70 mV at 3 uM by whole-cell patch clamp assay relative to vehicle-treated control
[5] = tested on: Rattus norvegicus; experiment: Analgesic activity in rat spinal nerve ligation neuropathic pain model assessed as reversal of allodynia at 10 mg/kg, po measured at 4 hrs relative to control; format: functional; outline: as §1
[6] = molecular target: Sodium channel protein type 5 subunit alpha (Homo sapiens, UniProt Q14524); experiment: Binding affinity to inactivated state of human NaV1.5 channel by whole-cell patch clamp assay; settings: read-out: K
Sequence of Sodium channel protein type 5 subunit alpha (Q14524 whole entry): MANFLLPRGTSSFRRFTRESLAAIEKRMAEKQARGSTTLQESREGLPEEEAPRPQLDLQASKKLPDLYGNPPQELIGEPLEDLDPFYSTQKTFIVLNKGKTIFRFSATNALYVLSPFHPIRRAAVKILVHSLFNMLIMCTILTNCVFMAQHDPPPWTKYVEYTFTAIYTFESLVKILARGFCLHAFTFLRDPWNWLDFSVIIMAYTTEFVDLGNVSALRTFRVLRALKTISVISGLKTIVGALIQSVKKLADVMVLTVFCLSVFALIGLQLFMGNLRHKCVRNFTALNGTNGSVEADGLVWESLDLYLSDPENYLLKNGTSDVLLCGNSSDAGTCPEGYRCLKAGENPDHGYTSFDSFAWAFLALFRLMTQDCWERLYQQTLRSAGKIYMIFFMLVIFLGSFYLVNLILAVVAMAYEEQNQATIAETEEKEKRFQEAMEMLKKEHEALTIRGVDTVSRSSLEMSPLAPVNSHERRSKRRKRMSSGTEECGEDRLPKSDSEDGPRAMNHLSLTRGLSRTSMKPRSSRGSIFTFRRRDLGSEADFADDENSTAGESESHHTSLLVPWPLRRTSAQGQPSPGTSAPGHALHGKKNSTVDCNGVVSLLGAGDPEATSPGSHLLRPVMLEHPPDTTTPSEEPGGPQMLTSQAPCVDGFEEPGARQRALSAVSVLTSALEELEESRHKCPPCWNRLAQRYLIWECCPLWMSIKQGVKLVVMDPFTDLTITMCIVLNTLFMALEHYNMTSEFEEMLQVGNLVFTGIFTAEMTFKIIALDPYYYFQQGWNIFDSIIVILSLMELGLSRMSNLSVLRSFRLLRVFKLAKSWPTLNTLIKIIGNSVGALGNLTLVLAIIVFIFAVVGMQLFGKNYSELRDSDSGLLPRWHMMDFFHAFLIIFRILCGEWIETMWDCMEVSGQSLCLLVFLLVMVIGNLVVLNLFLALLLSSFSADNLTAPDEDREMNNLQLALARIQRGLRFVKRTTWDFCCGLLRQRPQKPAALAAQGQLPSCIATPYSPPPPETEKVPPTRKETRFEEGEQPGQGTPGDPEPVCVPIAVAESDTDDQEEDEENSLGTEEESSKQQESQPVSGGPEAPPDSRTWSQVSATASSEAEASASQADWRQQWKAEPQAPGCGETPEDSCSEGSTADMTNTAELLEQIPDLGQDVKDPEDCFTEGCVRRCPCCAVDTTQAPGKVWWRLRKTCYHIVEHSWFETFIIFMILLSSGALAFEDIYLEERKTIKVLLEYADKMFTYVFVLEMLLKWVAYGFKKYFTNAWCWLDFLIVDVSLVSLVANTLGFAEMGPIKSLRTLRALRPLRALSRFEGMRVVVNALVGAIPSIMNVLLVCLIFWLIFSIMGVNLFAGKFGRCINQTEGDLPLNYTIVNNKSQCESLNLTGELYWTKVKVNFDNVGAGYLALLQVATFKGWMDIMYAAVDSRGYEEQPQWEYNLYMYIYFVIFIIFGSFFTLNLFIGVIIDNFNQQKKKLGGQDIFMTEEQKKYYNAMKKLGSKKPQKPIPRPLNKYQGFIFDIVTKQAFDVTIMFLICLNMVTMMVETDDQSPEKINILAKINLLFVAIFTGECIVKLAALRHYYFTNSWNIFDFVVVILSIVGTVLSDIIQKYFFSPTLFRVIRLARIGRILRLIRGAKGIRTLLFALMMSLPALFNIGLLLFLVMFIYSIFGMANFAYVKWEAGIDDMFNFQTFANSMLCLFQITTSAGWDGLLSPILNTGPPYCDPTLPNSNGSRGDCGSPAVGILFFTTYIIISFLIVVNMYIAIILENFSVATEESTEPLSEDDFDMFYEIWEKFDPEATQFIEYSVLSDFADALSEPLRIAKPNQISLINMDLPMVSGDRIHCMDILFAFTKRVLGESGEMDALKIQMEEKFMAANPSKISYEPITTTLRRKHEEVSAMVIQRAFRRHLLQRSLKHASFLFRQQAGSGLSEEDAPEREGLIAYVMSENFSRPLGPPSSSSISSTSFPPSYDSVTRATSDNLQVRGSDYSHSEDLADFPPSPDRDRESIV

[7] = molecular target: Mu-type opioid receptor (Homo sapiens) (UniProt P35372); experiment: Binding affinity to mu opioid receptor (unknown origin) at 25 uM relative to control
Sequence of Mu-type opioid receptor (Homo sapiens) (P35372 whole entry): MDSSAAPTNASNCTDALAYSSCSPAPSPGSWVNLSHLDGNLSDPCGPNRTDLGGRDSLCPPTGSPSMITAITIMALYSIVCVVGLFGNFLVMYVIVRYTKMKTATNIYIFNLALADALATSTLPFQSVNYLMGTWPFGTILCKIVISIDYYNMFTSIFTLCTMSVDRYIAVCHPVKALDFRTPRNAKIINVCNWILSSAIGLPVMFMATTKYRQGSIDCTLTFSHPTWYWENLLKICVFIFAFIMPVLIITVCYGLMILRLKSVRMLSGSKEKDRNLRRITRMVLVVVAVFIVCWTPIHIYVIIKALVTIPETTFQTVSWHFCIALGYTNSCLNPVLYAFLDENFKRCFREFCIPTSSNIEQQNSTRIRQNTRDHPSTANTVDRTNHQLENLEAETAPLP

[8] = molecular target: Sodium channel protein type 10 subunit alpha (Homo sapiens) (UniProt Q9Y5Y9); experiment: Binding affinity to inactivated state of NaV1.8 channel (unknown origin) by whole-cell patch clamp assay
Sequence of Sodium channel protein type 10 subunit alpha (Homo sapiens) (Q9Y5Y9 whole entry, looked up): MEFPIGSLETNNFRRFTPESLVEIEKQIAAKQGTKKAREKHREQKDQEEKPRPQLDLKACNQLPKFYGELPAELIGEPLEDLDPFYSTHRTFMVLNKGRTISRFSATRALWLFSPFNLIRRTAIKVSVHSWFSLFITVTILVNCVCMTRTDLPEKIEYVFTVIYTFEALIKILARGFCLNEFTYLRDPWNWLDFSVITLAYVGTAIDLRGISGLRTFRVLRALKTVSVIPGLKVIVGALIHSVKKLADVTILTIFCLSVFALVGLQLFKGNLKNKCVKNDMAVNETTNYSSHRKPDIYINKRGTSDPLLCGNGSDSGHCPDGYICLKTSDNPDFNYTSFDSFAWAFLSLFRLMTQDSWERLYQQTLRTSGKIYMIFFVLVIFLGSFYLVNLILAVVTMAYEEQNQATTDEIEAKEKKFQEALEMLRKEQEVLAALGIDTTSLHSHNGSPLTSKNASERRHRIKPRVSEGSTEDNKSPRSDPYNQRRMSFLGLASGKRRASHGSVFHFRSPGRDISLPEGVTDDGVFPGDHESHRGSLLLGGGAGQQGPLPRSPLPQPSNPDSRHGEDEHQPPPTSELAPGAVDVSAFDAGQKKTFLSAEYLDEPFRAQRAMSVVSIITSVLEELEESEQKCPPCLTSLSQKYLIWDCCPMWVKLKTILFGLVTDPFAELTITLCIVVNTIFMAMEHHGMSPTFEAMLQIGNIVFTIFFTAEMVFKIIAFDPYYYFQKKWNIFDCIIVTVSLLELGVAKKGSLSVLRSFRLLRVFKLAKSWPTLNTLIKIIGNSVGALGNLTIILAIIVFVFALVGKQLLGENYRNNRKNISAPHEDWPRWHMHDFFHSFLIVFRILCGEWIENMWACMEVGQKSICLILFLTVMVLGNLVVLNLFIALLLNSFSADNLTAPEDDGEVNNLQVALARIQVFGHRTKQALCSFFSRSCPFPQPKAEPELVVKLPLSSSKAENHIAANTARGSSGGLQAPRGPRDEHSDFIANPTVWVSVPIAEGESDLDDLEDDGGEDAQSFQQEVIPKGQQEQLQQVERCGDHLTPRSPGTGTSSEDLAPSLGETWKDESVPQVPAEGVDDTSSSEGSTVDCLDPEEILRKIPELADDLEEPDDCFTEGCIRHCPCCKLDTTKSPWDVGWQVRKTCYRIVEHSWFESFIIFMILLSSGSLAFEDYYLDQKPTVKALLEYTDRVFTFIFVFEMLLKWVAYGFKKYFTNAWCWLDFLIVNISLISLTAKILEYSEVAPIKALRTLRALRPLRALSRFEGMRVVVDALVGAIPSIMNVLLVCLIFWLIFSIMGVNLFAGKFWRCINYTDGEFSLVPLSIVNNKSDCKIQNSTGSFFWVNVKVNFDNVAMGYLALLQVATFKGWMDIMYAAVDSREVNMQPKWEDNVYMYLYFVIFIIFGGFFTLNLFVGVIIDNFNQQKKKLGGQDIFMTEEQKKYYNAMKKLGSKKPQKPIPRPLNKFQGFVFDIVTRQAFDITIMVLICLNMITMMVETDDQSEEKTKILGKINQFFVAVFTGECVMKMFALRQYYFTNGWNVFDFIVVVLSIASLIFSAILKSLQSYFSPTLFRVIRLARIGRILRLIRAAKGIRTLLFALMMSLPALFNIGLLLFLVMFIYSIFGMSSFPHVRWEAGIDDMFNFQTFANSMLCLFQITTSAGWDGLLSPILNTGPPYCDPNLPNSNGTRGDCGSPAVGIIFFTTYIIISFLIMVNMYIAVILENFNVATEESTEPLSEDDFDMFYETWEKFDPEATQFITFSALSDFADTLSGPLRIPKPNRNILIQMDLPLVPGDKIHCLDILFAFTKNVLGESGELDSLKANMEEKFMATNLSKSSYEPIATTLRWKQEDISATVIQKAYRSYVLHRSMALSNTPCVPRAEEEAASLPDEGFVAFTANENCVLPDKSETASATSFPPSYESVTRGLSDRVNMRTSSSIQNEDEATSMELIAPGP
Outline: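 Manual whole-cell voltage clamp measuring block of resting and inactivated channel states at room temperature. Data acquired at 50 kHz, filtered at 10 kHz. Bath: 40 mM NaCl, 120 mM NMDG-Cl, 1 mM KCl, 2.7 mM CaCl2, 0.5 mM MgCl2, 10 mM NMDG-HEPES, pH 7.4.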

[9] = tested on: Rattus norvegicus; experiment: Analgesic activity in rat spinal nerve ligation neuropathic pain model assessed as reversal of allodynia at 3 mg/kg, po measured at 24 hrs relative to control; format: functional; outline: as §1
[10] = tested on: Rattus norvegicus; experiment: Analgesic activity in rat spinal nerve ligation neuropathic pain model assessed as reversal of allodynia at 3 mg/kg, po measured at 2 hrs relative to control; format: functional; outline: as §1

Activity [2]: < 50%
Activity [3]: < 50%
inhibition [4]: 48%
Activity [7]: < 50%
K [8]: 3.02 µM
Compound: O=C(N[C@H](Cc1ccccc1F)C(=O)N[C@@H]1CCc2c(F)c(F)cc(F)c2N(C2CC2)C1=O)C1CC1C(F)(F)F (stereo not given in full)
ED50 [1]: 15 mg/kg
Activity [5]: 39%
Kd [6]: 2.38 µM
Activity [9]: 1%
Activity [10]: 15%
